# Bioassay records (PubChem BioAssay)
# Hits are enriched below; roughly 1.9% of the tested compounds scored in any of these assays.
# bCat nuc transl – beta-catenin nuclear translocation modulation; HeLa beta-catenin nuclear translocation, immunofluorescence imaging; nuclear translocation activity, % at 5 µM; 190,000 compounds, 0.3% hits; AID 1665;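 active means nuclear translocation activity above 50% at 5 µM, with a well cell count of 50 or more; inconclusive means wells under 50 cells across six images, flagged as toxic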;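 further: per-cell ratio of nuclear to cytoplasmic median beta-catenin stain intensity; plate controls were DMSO negative control for no effect and GSK-3 inhibitor IX positive control for full effect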
#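 Test system: HeLa cells, endogenous beta-catenin; Compound: single 5 µM dose plus 0.02–20 µM confirmation series; Times: compound exposure 24 h at 37°C; Signal: fluorescence imaging of beta-catenin antibody stain plus DAPI; Read-out: % activation, nuclear-to-cytoplasmic median beta-catenin signal ratio per cell.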
# ROMK primary – human ROMK K+ channel modulation, primary screen | Tet-inducible ROMK, thallium flux fluorescence; actives lie on both sides | 130,000 compounds, 2% hits | B-score at 10 µM;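 active means signal ratio slope over the read window, or its plate-corrected B-score, at least 3 SD from the plate mean, either direction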;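 further: B-score of the F/F0 ratio slope over 7 to 12 s after thallium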
# Target sequence (P48048 whole entry, looked up): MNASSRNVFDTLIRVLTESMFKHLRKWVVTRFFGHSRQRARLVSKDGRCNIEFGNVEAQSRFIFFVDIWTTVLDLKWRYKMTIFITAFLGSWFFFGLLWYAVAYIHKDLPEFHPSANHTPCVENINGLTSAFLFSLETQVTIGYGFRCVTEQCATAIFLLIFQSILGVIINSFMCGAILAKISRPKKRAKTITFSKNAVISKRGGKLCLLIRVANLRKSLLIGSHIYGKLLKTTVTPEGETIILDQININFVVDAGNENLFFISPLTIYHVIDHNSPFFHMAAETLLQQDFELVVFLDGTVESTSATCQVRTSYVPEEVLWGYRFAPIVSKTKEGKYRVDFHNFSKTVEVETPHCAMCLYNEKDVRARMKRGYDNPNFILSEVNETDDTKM
# MT stabilize HCS – microtubule stabilizers in HeLa cells. AID 2205. % tubulin-high responders, % at 10 µM. HeLa tubulin immunostaining HCS, 24 h; share of cells brighter than vehicle mean+2SD. 200,000 compounds, 0.83% hits;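 active means plate Z-score above 3 for both tubulin-high and condensed-nucleus cell shares, with cell loss under 80%, at 10 µM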;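 further: anti alpha tubulin signal scored within the nucleus-defined area of each cell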
# ROMK hit retest – confirmation of human ROMK potassium channel modulators | AID 1917 | shares compounds with ROMK primary | ROMK thallium flux, fluorescence ratio; hits give low values | 3,000 compounds, 54% hits | normalized thallium flux (F/F0 slope) at 10 µM;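 active means Flux at 10 µM at least 3 SD below or above vehicle control mean in one or both replicates; inconclusive means no clear call, values can overlap the other calls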
# * hit, by the source's call; ? = inconclusive; · = no result shown.
SMILES,bCat nuc transl,ROMK primary,MT stabilize HCS,ROMK hit retest
CCC(C)N1C(=O)/C(=C/c2c(NCCCOC(C)C)nc3c(C)cccn3c2=O)SC1=S (configuration not stated),-1,·,2,·
O=c1cc(O)nc(-c2ccc(Cl)cc2)s1,-2,0.67,5,·
CCc1cccc(Nc2cc(C)nc3ncnn23)c1,-2,0.44,4,·
CO/N=C\CC(=O)Nc1ccc(Cl)c(Cl)c1,49,4.7*,26*,0.082
Cc1ccc(S(=O)(=O)N2CCC(=O)N(C(COCc3ccc(C(F)(F)F)cc3)Cc3ccccc3)CC2)cc1 (configuration not stated),·,-6.7*,3,0.075
C/C(=N/NC(=O)C1CCN(S(=O)(=O)c2ccc(C)cc2)CC1)c1cccc([N+](=O)[O-])c1,·,-2.5*,3,0.076
N#C/C(=C\c1ccccc1[N+](=O)[O-])C(=O)NCc1ccccc1,-1,·,·,·
COC(=O)/C=c1/s/c(=C(/C#N)C(=O)N2CCCCC2)n(-c2ccccc2)c1=O,-1,-3.2*,3,0.057*
CCCCC[C@H](O)/C=C/C1=C(CCCCCCC(=O)O)C(=O)CC1,·,·,3,0.081
O=C(O)CCCCCN1C(=O)/C(=C/c2ccncc2)SC1=S,8,-4.2*,5,0.048*
COc1ccc(/C=[N+](\[O-])C2N(c3ccccc3)C(=S)SC2(C)C)cc1OC (configuration not stated),0,·,·,·
CC(C)c1ccc2c(c1)C(c1ccc(N3CCOCC3)cc1)=NNC(c1cccs1)=N2,4,-0.074,2,·
CCOc1ccc(NC(=O)C2CC=CCC2C(=O)O)cc1 (configuration not stated),-2,·,2,0.084
CCCN(CCC)S(=O)(=O)c1ccc(Cl)c(OC)c1,1,-16*,2,?
O=c1c2ccccc2nc(-c2ccc(Cl)c(Cl)c2)n1O,·,1.7,1,·
CC1(C)CC(=O)c2cnc(NC(=O)CSC(=S)N3CCCCC3)nc2C1,-1,·,·,·
CNC(=O)c1ccccc1NC(=O)c1cccc(S(=O)(=O)N2CCC(C)CC2)c1,0,·,5,·
O=C(N1CCN(c2ccccn2)CC1)N1c2ccccc2Sc2ccccc21,4,3.3*,31*,0.09
Cc1ccc(-n2c(C)c([N+](=O)[O-])c3ccc(O)c(CN(C)C)c32)cc1,-2,-5.3*,1,0.049*
C=C(C)COc1ccc(-c2nc(N)ncc2Oc2ccc(OC)cc2)c(O)c1,-2,-0.36,3,·
CCOc1ccc(OCc2ccc(C(=O)N3N=C(C(F)F)CC3(O)C(F)F)o2)cc1 (configuration not stated),5,0.22,2,·
O=C(Nc1ccccc1-c1ccccc1)NC1CC2CCCC(C1)N2CCc1ccccc1 (configuration not stated),-2,-3.1*,3,0.058*
Cc1cc(/C=N/n2cnnc2)c(C)n1-c1cc(Cl)ccc1Cl,5,·,3,?
COc1cc(CNCCNC(=O)c2nonc2N)ccc1OCc1ccc(Cl)nc1,1,-0.25,5,·
O=C(NC1CCCC1)C(c1ccncc1)N(C(=O)c1csnn1)C1CCCC1 (configuration not stated),0,0.22,3,·
SMILES,bCat nuc transl,ROMK primary,MT stabilize HCS,ROMK hit retest
O=C(NCC(O)CO)c1ccc2[nH]c3ccccc3c2c1 (configuration not stated),2,·,3,0.077
CCC(C)c1cc(S(=O)(=O)N2CCOCC2)ccc1OC (configuration not stated),0,-3.7*,3,?
N=c1sccn1CC(=O)Nc1ccc(Cl)cc1[N+](=O)[O-],-2,·,·,·
Cc1ccccc1NC(=O)CSc1n[nH]c(-c2ccco2)n1,-1,0.41,1,·
O=C(/C=C/c1ccccc1)N/C(=C/c1ccccc1)C(=O)NCCCO,2,0.26,2,·
COc1cc(NC(=S)NC(=O)c2ccco2)ccc1NC(=O)C(C)C,0,-1.1,6,·
Cc1onc(-c2ccccc2)c1C(=O)N1CCCN(C(=O)c2c(-c3ccccc3)noc2C)CC1,·,·,3,·
NS(=O)(=O)c1ccc(NC(=O)Nc2ccc(C(F)(F)F)cc2)cc1,0,·,·,·
CCN(CC)S(=O)(=O)c1ccc(/C=C/C(=O)OCC(=O)N(C(C)C)C(C)C)cc1,-1,-0.4,2,·
c1coc(CNc2ncnc3c2oc2ccccc23)c1,-3,-3.5*,3,0.061*
C=CC1CN(CC(=O)OC)S(=O)(=O)c2ccccc21 (configuration not stated),1,·,·,0.074
COc1ccc(/C=N/N=C2\SC(CC(=O)O)C(=O)N2c2ccccc2)cc1 (configuration not stated),-3,-2.3,3,·
CCOC(=O)C1CCN(c2ccc([N+](=O)[O-])c(C(C)=O)c2)CC1,-3,-3*,3,0.076
Cn1c(=O)n(C)c2cc(S(=O)(=O)N3CCN(c4ccccc4)CC3)ccc21,-4,·,·,·
